# Data published in ChEMBL document CHEMBL1154647, “Synthesis, spectral characterization and biological evaluation of phosphorylated derivatives of galanthamine” (Eur J Med Chem, 2010).
# Columns and labels:
# Brain [1] = test: Antioxidant activity in Wistar rat brain assessed as inhibition of lipid peroxidation; format: functional, tissue-based
# Brain [2] = test: Antioxidant activity in Wistar rat brain assessed as reduction in glutathione content; format: functional, tissue-based
# In short: (§1)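 Wistar rat brain was homogenised 1:40 (w/v) in 0.1 M phosphate buffer, pH 7.4, with 1 mM EDTA. Total glutathione (GSH + GSSG) and reduced GSH were assayed spectrophotometrically from optical density, using net rate against a standard-curve slope and intercept, times a dilution factor. Homogenate protein was measured by the Lowry method.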
# [3] = Inhibition of superoxide dismutase in Wistar rat brain; format: tissue-based
# Catalase = molecular target: T1, Catalase (Rattus norvegicus, UniProt P04762); test: Inhibition of catalase in Wistar rat brain
# T1 sequence (P04762 whole entry): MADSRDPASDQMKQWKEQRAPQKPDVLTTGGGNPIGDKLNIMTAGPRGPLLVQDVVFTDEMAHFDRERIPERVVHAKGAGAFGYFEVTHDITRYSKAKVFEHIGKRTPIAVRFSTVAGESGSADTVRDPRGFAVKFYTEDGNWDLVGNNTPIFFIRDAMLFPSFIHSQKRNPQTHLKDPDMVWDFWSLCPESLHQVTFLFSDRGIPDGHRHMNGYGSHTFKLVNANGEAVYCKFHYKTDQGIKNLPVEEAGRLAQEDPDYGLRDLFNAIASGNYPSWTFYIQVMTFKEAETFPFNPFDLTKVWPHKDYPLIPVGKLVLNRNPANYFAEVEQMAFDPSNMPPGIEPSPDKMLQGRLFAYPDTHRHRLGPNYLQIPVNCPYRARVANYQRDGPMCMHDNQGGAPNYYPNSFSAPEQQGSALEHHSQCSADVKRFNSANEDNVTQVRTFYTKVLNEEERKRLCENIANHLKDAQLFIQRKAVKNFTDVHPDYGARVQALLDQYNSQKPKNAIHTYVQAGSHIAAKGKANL
# Staphylococcus aureus [4] = test: Antibacterial activity against Staphylococcus aureus after 18 hrs; format: functional
# Klebsiella pneumoniae [5] = test: Antibacterial activity against Klebsiella pneumoniae after 18 hrs; format: functional
# Bacillus subtilis [6] = test: Antibacterial activity against Bacillus subtilis after 18 hrs; format: functional
# Escherichia coli [7] = test: Antibacterial activity against Escherichia coli after 18 hrs; format: functional
# Brain [8] = test: Antioxidant activity in Wistar rat brain assessed as superoxide dismutase content; format: functional
# Brain [9] = test: Antioxidant activity in Wistar rat brain assessed as catalase content; format: functional
# Brain [10] = test: Antioxidant activity in Wistar rat brain assessed as lipid peroxidation; format: functional, tissue-based
# Brain [11] = test: Antioxidant activity in Wistar rat brain assessed as glutathione content; format: functional; in short: as §1
# Klebsiella pneumoniae [12] = test: Antibacterial activity against Klebsiella pneumoniae at 1 mg/mL after 18 hrs by disc diffusion assay; format: functional; conditions: read-out: IZ
# In short: (§2)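 Bacteria were grown in nutrient broth at 37 °C for 18 h on a rotary shaker at 150 rpm. Compounds were dissolved in DMF. Nutrient agar plates were dried at 35–36 °C for about 30 min, and test strains were spread on the surface. Discs were applied, and plates were inverted and incubated at 37 °C. A DMF blank was run.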
# Staphylococcus aureus [13] = test: Antibacterial activity against Staphylococcus aureus at 1 mg/mL after 18 hrs by disc diffusion assay; format: functional; conditions: read-out: IZ; in short: as §2
# Bacillus subtilis [14] = test: Antibacterial activity against Bacillus subtilis at 1 mg/mL after 18 hrs by disc diffusion assay; format: functional; conditions: read-out: IZ; in short: as §2
# Escherichia coli [15] = test: Antibacterial activity against Escherichia coli at 1 mg/mL after 18 hrs by disc diffusion assay; format: functional; conditions: read-out: IZ; in short: as §2
# Klebsiella pneumoniae [16] = test: Antibacterial activity against Klebsiella pneumoniae at 2 mg/mL after 18 hrs by disc diffusion assay; format: functional; conditions: read-out: IZ; in short: as §2
# Staphylococcus aureus [17] = test: Antibacterial activity against Staphylococcus aureus at 2 mg/mL after 18 hrs by disc diffusion assay; format: functional; conditions: read-out: IZ; in short: as §2
# Bacillus subtilis [18] = test: Antibacterial activity against Bacillus subtilis at 2 mg/mL after 18 hrs by disc diffusion assay; format: functional; conditions: read-out: IZ; in short: as §2
# Escherichia coli [19] = test: Antibacterial activity against Escherichia coli at 2 mg/mL after 18 hrs by disc diffusion assay; format: functional; conditions: read-out: IZ; in short: as §2
Structure (SMILES),EC50 (Brain [1]) [µg/mL],EC50 (Brain [2]) [µg/mL],EC50 [3] [µg/mL],EC50 (Catalase) [µg/mL],MIC (Staphylococcus aureus [4]) [µg/mL],MIC (Klebsiella pneumoniae [5]) [µg/mL],MIC (Bacillus subtilis [6]) [µg/mL],MIC (Escherichia coli [7]) [µg/mL],Activity (Brain [8]) [µg/mL],Activity (Brain [9]) [µg/mL],Activity (Brain [10]) [µg/mL],Activity (Brain [11]) [µg/mL],zone of inhibition at 1000 µg/mL (Klebsiella pneumoniae [12]) [mm],zone of inhibition at 1000 µg/mL (Staphylococcus aureus [13]) [mm],zone of inhibition at 1000 µg/mL (Bacillus subtilis [14]) [mm],zone of inhibition at 1000 µg/mL (Escherichia coli [15]) [mm],zone of inhibition at 2000 µg/mL (Klebsiella pneumoniae [16]) [mm],zone of inhibition at 2000 µg/mL (Staphylococcus aureus [17]) [mm],zone of inhibition at 2000 µg/mL (Bacillus subtilis [18]) [mm],zone of inhibition at 2000 µg/mL (Escherichia coli [19]) [mm]
COc1ccc2c3c1O[C@H]1C[C@@H](OP(=O)(Oc4ccc([N+](=O)[O-])cc4)OP(=O)(O)O)C=C[C@@]31CCN(C)C2 (stereo not given in full),3.33,2.15,2.69,2.92,0.76,0.28,0.19,0.46,29.55,287.38,72.2,4.22,1.88,2.38,2.05,2.42,5.45,4.56,3.78,4.97
COc1ccc2c3c1O[C@H]1C[C@@H](OP(=O)(OP(=O)(O)O)N(CCCl)CCCl)C=C[C@@]31CCN(C)C2 (stereo not given in full),1.98,2.68,1.26,2.18,0.38,0.48,0.16,0.42,28.14,278.33,74.9,4.72,1.39,1.72,2.09,1.26,3.68,4.65,4.49,4.08
COc1ccc2c3c1O[C@H]1C[C@@H](OP(=O)(OCCO)N(CCCl)CCCl)C=C[C@@]31CCN(C)C2 (stereo not given in full),2.87,2.02,1.98,2.21,0.42,0.57,0.28,0.5,29.02,291.27,68.2,4.67,1.65,3.03,1.63,1.57,4.76,5.02,4.89,3.18
COc1ccc2c3c1O[C@H]1C[C@@H](OP(=O)(Oc4ccc([N+](=O)[O-])cc4)SCCO)C=C[C@@]31CCN(C)C2 (stereo not given in full),2.64,1.49,1.55,4.25,0.29,0.36,0.1,0.34,29.69,288.58,72.8,4.77,2.36,2.5,1.81,3.62,5.01,4.91,3.06,4.38
COc1ccc2c3c1O[C@H]1C[C@@H](OP(=O)(OCCO)Oc4ccc([N+](=O)[O-])cc4)C=C[C@@]31CCN(C)C2 (stereo not given in full),3.17,2.82,3.28,3.28,1.09,0.39,0.25,0.67,29.41,286.43,72.1,5.21,2.69,1.9,2.61,1.53,4.96,4.27,3.71,5.01
COc1ccc2c3c1O[C@H]1C[C@@H](OP(=O)(NCCO)Oc4ccc([N+](=O)[O-])cc4)C=C[C@@]31CCN(C)C2 (stereo not given in full),2.81,1.08,2.57,4.94,0.81,0.42,0.21,0.44,29.37,284.32,72.5,4.72,2.43,1.59,1.53,1.62,5.44,3.94,4.16,4.44
COc1ccc2c3c1O[C@H]1C[C@@H](OP(=O)(NCCO)N(CCCl)CCCl)C=C[C@@]31CCN(C)C2 (stereo not given in full),1.42,1.03,1.28,1.52,0.29,0.15,0.11,0.35,29.86,287.59,72.3,4.73,1.47,1.47,2.22,1.32,4.45,4.78,3.46,3.86
COc1ccc2c3c1O[C@H]1C[C@@H](OP(=O)(NCCN)N(CCCl)CCCl)C=C[C@@]31CCN(C)C2 (stereo not given in full),2.88,2.43,2.77,2.73,0.49,0.33,0.12,0.55,30.29,285.48,72.5,4.84,2.89,2.35,1.57,2.33,4.8,3.51,3.9,4.9
